Tests used:
[1] = Oral pharmacokinetics of curcumin in plasma of freely mobile rats; type: in vivo, Male Sprague-Dawley rats; conditions: for AUC/dose: mean ± SEM, n = 4
Procedure, shortened: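 Male Sprague-Dawley rats (215 ± 10 g) had jugular catheters placed under pentobarbital (50 mg/kg ip) and were used freely moving one day later. They were dosed by gavage at 1 g/kg. Heparinized jugular blood was drawn from 15 to 480 min, and plasma was stored at −20°C. Samples were assayed by HPLC with an internal standard (425 nm; acetonitrile/10 mM phosphate pH 3.5). Noncompartmental analysis, n = 4.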

[2] = Cumulative excretion of curcumin in feces and urine; type: in vivo, Male Sprague-Dawley rats; conditions: rat, oral, 1 g/kg; collected up to 72 hours
[3] = tested on: reverted rat gut sacs; test: Ex vivo curcumin absorption using reverted rat gut sacs; type: in vitro ADME, Male Sprague-Dawley rats; conditions: serosal fluid + sac tissue; 100 μg/mL, 60 minutes, 37°C; mean ± SE, n = 4
Procedure, shortened: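 Rats (210 ± 10 g) killed by i.p. urethane/α-chloralose overdose. Small intestine rinsed with 0.9% saline, split into duodenum, jejunum and ileum in 37°C TC-199 (pH 7.4), everted, and tied into ~2 cm medium-filled sacs. Sacs shaken at 37°C in TC-199 with added 100 μg/mL test compound or nanoformulation, 1 h. Serosal fluid and acetonitrile-homogenized tissue protein-precipitated with internal standard, then analysed by HPLC; amounts summed.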

[4] = male, Sprague-Dawley, rat, plasma, po, 1 g/kg

AUC [1, 4]: 104 ng·h/mL | Cmax [1, 4]: 28 ± 10 ng/mL | Tmax [1, 4]: 45 min | Time for which curcumin could be detected in plasma after oral ingestion ([1]; rat plasma, oral, 1 g/kg (b48 prints 1 mg/kg)): 6 h | AUC/dose ([1]; rat plasma, oral, 1 g/kg): 0.0062 ± 0.003 | AUC/dose ([1]; rat plasma, oral, 1 g/kg, listed as curcumin alone): 0.0062 | Accumulated percentage of curcumin in urine [2]: ~0% | Accumulated percentage of unabsorbed curcumin in feces [2]: ~90% | Curcumin amount after incubation, duodenum [3]: 0.47 ± 0.04 µg | Curcumin amount after incubation, ileum [3]: 0.85 ± 0.02 µg | Curcumin amount after incubation, jejunum [3]: 1.01 ± 0.05 µg
Structure (SMILES): COc1cc(/C=C/C(=O)CC(=O)/C=C/c2ccc(O)c(OC)c2)ccc1O [Curcumin]

Reference: publication PMC3384366 (International Journal of Nanomedicine, 2012)
